Compound activity deposited in PubChem BioAssay by several laboratories.
WT yeast gro inh – growth inhibition of WT yeast, mitochondrial fusion screen; mitochondrial fusion phenotypic screen, WT strain; inhibition, % at 10 µM; actives 2.1% (n = 190,000); in the data active = inhibition above about 58%; tested in S. cerevisiae
Diaphorase inh – diaphorase inhibition or chemical oxidation counter-screen; diaphorase resazurin-to-resorufin fluorescence, NADH, 16 min; bacterial (C. kluyveri) enzyme, not human; inhibition, % at 20 µM; actives 0.69% (n = 190,000); AID 1217;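 active = primary screen inhibition at 20 µM above a set limit, cut at about 50% in these data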;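 also: plate controls were DMSO with full reaction for no effect and wells lacking NADH for full effect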
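System: Diaphorase enzyme from Clostridium kluyveri | Amount: Enzyme working solution with 0.14 U/mL diaphorase | Benchmarks: No-NADH positive control and DMSO neutral control | Signal: Fluorescence of resorufin formed from resazurin, Ex 544/Em 590 nm | Schedule: 16-min room-temperature incubation before reading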
G6PDH CS – L. mesenteroides G6PDH inhibition counter-screen; actives 0.12% (n = 200,000); Purified L. mesenteroides G6PDH, diaphorase/resazurin coupled fluorescence, 45 min; inhibition, % at 5 µM
Diaphorase act – activates diaphorase or chemically reduces, flagging diaphorase assay artifacts | actives 0.005% (n = 190,000) | activation factor at 20 µM | Diaphorase/resazurin coupled assay, resorufin fluorescence, 16 min; active compounds read high; 1 = vehicle wells, 0 = NADH-free wells | AID 1229;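 active = diaphorase activity raised at least twofold by the compound at 20 µM; inactive = activation factor below 2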
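Material: Clostridium kluyveri diaphorase, purified enzyme; Quantity: enzyme 0.07 U/mL final; Medium: HEPES pH 7.4 buffer with MgCl2 and Tween 20; Dosing: single compound dose of 20 µM, 1% DMSO final; Schedule: 16 min reaction at room temperature; Measured by: red resorufin fluorescence at 544/590 nm excitation/emission.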
L major viab – Leishmania major promastigote growth inhibition; Leishmania major promastigotes, resazurin fluorescence viability; inhibition, % at 10 µM; actives 9% (n = 200,000); AID 1063;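 also: promastigotes grown with compound for 44 hours at 28 °C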
Active calls of the source: *; nt = no result shown. Only some compounds are listed: those with a hit (about 11% of all), similar ones and a draw of the others. Rule as the data show it, unless noted: active = inhibition above about 50%; inactive = the rest.

SMILES	WT yeast gro inh	Diaphorase inh	G6PDH CS	Diaphorase act	L major viab
COc1cccc(/C=C/C(=O)c2c(O)cc(C)oc2=O)c1O	-39.3	9.4	0.2	0.9	96.6*
CCOc1ccc(N2C(=O)C(c3ccccc3)=C(c3nc4ccccc4s3)C2NC(C)=O)cc1 (stereo not drawn)	38.9	13.9	7.4	0.9	51.1*
O=C1NC(=S)SC1=C1CCCC1	11.2	18.4	-4.9	0.8	-3.8
C=C(C)COc1ccc(-c2[nH]ncc2Oc2cccc(OC)c2)c(O)c1	1.0	7.2	2.5	0.9	74.0*
O=C1CC(N2CCN(Cc3ccc4c(c3)OCO4)CC2)C(=O)N1c1cccc2ccccc12 (stereo not drawn)	-17.0	nt	10.0	nt	62.4*
Cc1cccc(NC(=S)NCCC(c2ccccc2)c2ccccc2)c1	68.8*	24.4	1.9	0.8	96.6*
CCCOc1ccc2oc(=O)c3c(c2c1)CCCN3C(=O)CN(C)Cc1ccccc1	-6.9	19.9	4.4	0.8	58.1*
CC(C)OCCCNC(=O)CN1C(=O)/C(=C/c2ccccc2)Sc2ccccc21	7.0	0.0	-6.7	1	58.9*
CC(C)(C)c1ccc(/C=N/NC(=S)Nc2cccnc2)cc1	60.4*	-0.3	-2.1	1	16.6
CCN1CCN(S(=O)(=O)c2cccc([N+](=O)[O-])c2)CC1	2.5	23.7	2.2	0.8	0.4
S=c1[nH]nc(C2CC2c2ccc(Cl)cc2)n1-c1ccc(Cl)cc1 (stereo not drawn)	75.9*	43.7	10.8	0.6	1.1
CCO[C@H]1OC(C(=O)N2CCN(Cc3ccc4c(c3)OCO4)CC2)=C[C@@H](c2csc3ccccc23)[C@@H]1CCCO	28.5	32.3	7.6	0.7	73.8*
O=C(Nc1cccc2ccccc12)C12CC3CC(C1)CC(n1cnc([N+](=O)[O-])n1)(C3)C2	10.7	7.0	1.1	0.9	73.4*
Cc1ccccc1NC(=O)N1CCCC(c2nc(-c3ccc(F)cc3)no2)C1 (stereo not drawn)	4.5	8.6	2.9	0.9	2.3
CCC(C)(C)n1nnnc1C(c1cc2ccc(OC)cc2[nH]c1=O)N1CCc2ccccc2C1 (stereo not drawn)	-0.7	47.0	3.5	0.5	99.8*
Cc1ccc(CSCc2ccc(C(=O)NCCCN3CCOCC3)o2)cc1	4.9	9.4	8.3	0.9	2.0
COc1ccc(CNC(=S)NC(C)CCc2ccccc2)cc1 (stereo not drawn)	71.2*	16.1	-0.3	0.8	19.2
CCN(CC)c1ccc(/C=N/NC(=O)CNC(=O)c2ccccn2)cc1	5.8	7.3	1.0	0.9	0.3
CCOC(=O)N1CCN(Cc2ccc(O)c3ncccc23)CC1	-18.4	72.0*	46.6	0.3	0.4
COc1ccccc1C(c1nnnn1Cc1ccccc1)N1CCN(C2CCCC2)CC1 (stereo not drawn)	-10.6	5.6	4.4	0.9	11.6
COc1cccc(C(=O)OCC(=O)c2c[nH]c3ccccc23)c1O	2.2	21.7	-4.7	0.8	26.1
O=C(c1cccs1)N(Cc1cccc(Cl)c1)C1CCS(=O)(=O)C1 (stereo not drawn)	-13.2	9.1	6.0	0.9	-2.2
Nc1ccc(-c2nc3ccc([N+](=O)[O-])cc3[nH]2)cc1	29.9	6.8	-19.1	0.9	82.6*
COc1ccc(OC)c(S(=O)(=O)Nc2cccnc2)c1	23.0	13.1	2.2	0.9	-0.7
CCC(=O)Nc1ccc(Br)c(Cl)c1	90.6*	13.3	4.7	0.9	-1.1
SMILES	WT yeast gro inh	Diaphorase inh	G6PDH CS	Diaphorase act	L major viab
O=C1OC(Nc2cc(Br)cc3cccnc23)c2ccccc21 (stereo not drawn)	17.6	48.7	25.1	0.5	-0.3
CC1CCCN(CCC(=O)c2ccc(Br)cc2)C1 (stereo not drawn)	-5.6	24.3	-15.2	0.8	96.0*
COC(=O)c1cc(NC(=O)CSc2nncn2C)cc(C(=O)OC)c1	-3.8	17.0	2.5	0.8	-5.1
O=C(CCl)NC(=O)NC12CC3CC(CC(C3)C1)C2	-21.0	11.5	8.2	0.9	100.5*
Cc1nc(NCCCn2ccnc2)c2ccccc2n1	-17.6	-12.6	4.7	1.1	2.7
Oc1ccc2ccccc2c1CN1CCN(c2ccccc2)CC1	-16.5	17.2	7.6	0.8	-6.8
c1ccc(-c2nc3c(ccc4ccccc43)[nH]2)nc1	36.6	5.6	7.4	0.9	100.4*
Cc1ccnc(NC(=O)C2CCN(S(=O)(=O)c3cccc4nsnc34)CC2)c1	0.6	11.4	3.6	0.9	9.8
CC(=O)c1ccc(OCCCC(=O)Nc2ccc(C)c(S(=O)(=O)N(C)C)c2)cc1	-2.6	4.4	-0.7	1	60.7*
Cc1ccc(S(=O)(=O)c2c(COC(=O)c3ccccc3Cl)c(-c3ccccc3)nn2C)cc1	3.1	7.7	-1.6	0.9	61.5*
CCN(Cc1ccncc1)Cc1cn[nH]c1-c1ccc(OC)cc1F	-7.1	24.4	21.2	0.8	27.1
COc1ccccc1OCCNC1CCCC1	5.2	3.5	10.7	1	-3.4
CN(/N=C/C=C/c1ccccc1)C1=NS(=O)(=O)c2ccccc21	12.9	12.0	-19.2	0.9	-2.9
Cc1ccc(S(=O)(=O)n2c3ccc(Cl)cc3c3nc(C)sc32)cc1	63.8*	11.3	3.6	0.9	1.4
CC(NC(=O)CCC(=O)c1ccc(F)cc1)C1CC2CCC1C2 (stereo not drawn)	5.2	11.4	2.1	0.9	13.4
CSc1ccccc1C(=O)N1CCCCC1	6.8	-19.3	3.3	1.2	-8.0
O=[N+]([O-])c1cccc(-c2csc(N/N=C/c3cccc(O)c3)n2)c1	84.5*	19.8	3.0	0.8	98.3*
C/C(=N\NC(=S)Nc1ccc(F)cc1)c1ccc2c(c1)OCCO2	31.2	16.0	6.2	0.8	76.8*
CCn1c(CNc2ccc(C)cc2)nnc1SCC(N)=O	-13.5	12.6	5.1	0.9	-3.9
Cc1ccc(OCCN2C(=O)NC3(CCc4ccccc4C3)C2=O)cc1 (stereo not drawn)	16.3	12.1	1.8	0.9	-7.0
Cc1ccc(C)c(N(CC(=O)NC2CCCC2)C(=O)c2cc3cc4cccc(C)c4nc3s2)c1	-18.2	16.6	-0.7	0.8	9.9
Cn1c(SCC(=O)Nc2ncc(C(F)(F)F)cc2Cl)nnc1-c1ccc(Cl)cc1	15.5	16.8	5.0	0.8	-8.2
C=CCn1c(SCn2nnc3ccccc3c2=O)nnc1C1CCCCC1	-7.9	18.5	10.7	0.8	-1.9
CC(C)(C)OC(=O)N1CCCC1C(=O)NC(Cc1ccccc1)C(=O)O (stereo not drawn)	-8.9	-1.8	-6.0	1	5.3
Cc1cccc(CS(=O)(=O)Cc2ccc(C(=O)NCCCN3CCCC3)o2)c1	-6.6	1.0	0.5	1	1.4
CCOC(=O)C1(Cc2cccc(OC)c2)CCN(CCO)CC1	-2.4	5.0	0.2	0.9	-4.5
COc1ccccc1C(=O)NN=C1CCN(Cc2ccccc2)CC1	21.0	2.0	1.3	1	-2.5
Cn1nnc(NC(=O)COc2ccc(C3CCCCC3)cc2)n1	-2.9	12.3	-5.8	0.9	-5.4
CCC(=O)c1ccccc1OCCN1CCN(CC)CC1	-2.6	6.6	12.2	0.9	8.3
